Test system: DU-145 prostate carcinoma cells
Test: MTT cell viability assay
Type: cell-based
Details: 24 h
Outline: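 DU-145 prostate carcinoma cells grown at 37 °C, 5% CO2, then seeded at 1.5 × 10^5 cells per well. Test compound dilution series (10–500 μg/mL) prepared in RPMI-1640 and applied for 24 h; viability read by MTT, expressed as IC50. Elevated-Zn2+ conditions: medium adjusted with 50 μM ZnCl2. DTNB conditions: cells preincubated 1 h in RPMI-1640 with 2.5 mM DTNB, and dilution series supplemented with 1 mM DTNB during the 24 h exposure.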

H2N-EAEAEA-SS-(Ac)CAhxGHHPHGHHPH-amide (disulfide) [(EA)3-thiol]
cytotoxicity against DU-145 cells (in words) (Zn2+ condition not stated): no activity

(GHHPG)2
cytotoxicity against DU-145 cells (in words) (elevated Zn2+ (50 μM ZnCl2), no DTNB): No activity | cytotoxicity against DU-145 cells (in words) (normal Zn2+ conditions (no ZnCl2 added)): No activity

From PMC7081261 (ACS Omega, 2020)
